Key:
[1] = biological target: Alternative oxidase, mitochondrial (Trypanosoma brucei brucei, UniProt Q26710); assay: Inhibition of recombinant Trypanosoma brucei brucei alternative oxidase using ubiquinol as substrate preincubated for 2 mins followed by substrate addition by UV-Vis spectrophotometry
Procedure, shortened: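 Recombinant ΔMTS-TAO was preincubated for 2 min with varying inhibitor amounts at 25 °C in 50 mM Tris-HCl pH 7.4 with 0.05% octaethylene glycol monododecyl ether. The reaction was started with ubiquinol, and its oxidation was followed at 278 nm for 2 min. DMSO served as negative control and ascofuranone/SHAM as positive controls. IC50 came from residual activity versus inhibitor concentration.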

[2] = test system: Trypanosoma brucei brucei; assay: Antitrypanosomal activity against bloodstream form of wild type Trypanosoma brucei brucei S427 trypomastigotes incubated for 48 hrs by resazurin dye based fluorescence assay; type: functional, organism-based; settings: S427, 48 h
Procedure, shortened: (§1)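 Bloodstream T. b. brucei in complete HMI-9 at 37 °C, 5% CO2, 2 × 10⁵ cells/mL, exposed to doubling dilutions of compound for 48 h. Resazurin was then added and cells were incubated a further 24 h. Fluorescence was read at ex 544/em 590 nm with a drug-free control and pentamidine as positive control. EC50 came from a variable-slope sigmoidal fit, at least 3 independent experiments.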

[3] = Cytotoxicity against HEK293T cells assessed as reduction in cell viability […] by resazurin dye based fluorescence assay; design: species or system HEK-293T; settings: human
[4] = Resistance factor, ratio of EC50 for Antitrypanosomal activity against bloodstream form of Trypanosoma brucei brucei AQP1-3 KO trypomastigotes to EC50 for antitrypanosomal activity against bloodstream form of wild type Trypanosoma brucei brucei S427 trypomastigotes; type: functional
Procedure, shortened: (§2)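 The assay used bloodstream forms in HMI-9 at 37 °C, 5% CO2, 2 × 10⁵ cells/mL, read at ex 544/em 590 nm. EC50 came from a variable-slope sigmoidal fit, at least 3 experiments.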

[5] = Selectivity index, ratio of CC50 cytotoxicity against HEK293T cells to EC50 for antitrypanosomal activity against bloodstream form of wild type Trypanosoma brucei brucei S427 trypomastigotes; type: toxicity, cell-based; settings: human; read-out: Ratio CC50/EC50
Procedure, shortened: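 SI = CC50 on HEK 293T divided by EC50 on WT s427. For HEK 293T, cells adhered 24 h, were exposed 30 h, then given resazurin for 24 h (ex 530/em 590). For trypanosomes, cells were exposed 48 h, then given resazurin for 24 h (ex 544/em 590). Both values came from dose-response fits.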

[6] = test system: Trypanosoma brucei brucei; assay: Antitrypanosomal activity against bloodstream form of Trypanosoma brucei brucei AQP1-3 KO trypomastigotes incubated for 48 hrs by resazurin dye based fluorescence assay; type: functional, organism-based; procedure, shortened: as §1
[7] = Resistance factor, ratio of EC50 for antitrypanosomal activity against drug resistant Trypanosoma brucei B48 to EC50 for antitrypanosomal activity against bloodstream form of wild type Trypanosoma brucei brucei S427 trypomastigotes; type: functional; procedure, shortened: as §2
[8] = test system: Trypanosoma brucei brucei; assay: Antitrypanosomal activity against drug resistant Trypanosoma brucei B48 incubated for 48 hrs by resazurin dye based fluorescence assay; type: functional, organism-based; settings: B48, 48 h; procedure, shortened: as §1
[9] = Drug localization in mitochondria of mouse MC3T3-E1 cells at 0.6 uM incubated for 30 mins by MTDR staining based single-photon excitation fluorescence analysis; type: ADME; settings: mc3t3-e1, 0.5 h
Procedure, shortened: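 MC3T3-E1 preosteoblasts were grown in αMEM with 10% FBS, glutamine and pen/strep, then seeded at 25,000 cells/well on glass-bottom slides. Cells were preincubated with compound for 30 min at 37 °C, then given MitoTracker Deep Red (16 nM final) for 30 min. Confocal imaging used alternating excitation: 561 nm with detection at 580–630 nm, and 640 nm with detection at 650–720 nm.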

[10] = Drug localization in mitochondria of Trypanosoma brucei brucei at 40 uM incubated for 60 mins by MTG dye based confocal microscopy analysis; type: ADME; settings: 1 h
Procedure, shortened: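 Bloodstream T. b. brucei at 2 × 10⁶ cells/mL were given compound in complete HMI-9 for 1 h at 37 °C, 5% CO2. MitoTracker Green (100 nM final) was added for 10 min. Cells were then pelleted, PBS-washed and stained with Hoechst 33342 for 10 min in the dark. They were immobilised in PBS-primed CyGEL and imaged for overlap with MTG.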

[11] = Drug localization in mitochondria of mouse MC3T3-E1 cells incubated for 30 mins by […] based two-photon excitation microscopy analysis; type: ADME; settings: mc3t3-e1, 0.5 h
[12] = Drug localization in rat liver mitochondria; type: ADME
Procedure, shortened: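 Rat liver was homogenised in 20 mM HEPES/250 mM sucrose, pH 7.4. After 800×g spins, mitochondria were enriched at 9000×g. Probe at 3 × 10⁻⁷ M was incubated with the mitochondrial suspension for 20 min at room temperature, then spun at 10,000×g for 10 min. Supernatant emission (ex 470 and 540 nm) was compared with probe in buffer alone to estimate the fraction partitioned into mitochondria.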

[13] = Drug uptake in bloodstream form of Trypanosoma brucei brucei AQP1-3 KO trypomastigotes at 0.2 to 2 uM measured after 1 hr by fluorimeter; type: ADME; settings: dose 0.2-2 µM
Procedure, shortened: (§3)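 Mid-log bloodstream 427WT or aqp1-3 null cells were washed and resuspended at 10⁸ cells/mL in assay buffer. Fluorescence was read continuously at 37 °C, 5% CO2 (ex 544/em 620). After a background period, compound was added at the stated final concentration. Each trace averages 3 replicate wells on one plate.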

[14] = Drug uptake in bloodstream form of wild type Trypanosoma brucei brucei S427 trypomastigotes assessed as increase in fluorescent signal at 0.2 uM measured by fluorimeter; type: ADME; procedure, shortened: as §3

Chain of Alternative oxidase, mitochondrial (Q26710 whole entry): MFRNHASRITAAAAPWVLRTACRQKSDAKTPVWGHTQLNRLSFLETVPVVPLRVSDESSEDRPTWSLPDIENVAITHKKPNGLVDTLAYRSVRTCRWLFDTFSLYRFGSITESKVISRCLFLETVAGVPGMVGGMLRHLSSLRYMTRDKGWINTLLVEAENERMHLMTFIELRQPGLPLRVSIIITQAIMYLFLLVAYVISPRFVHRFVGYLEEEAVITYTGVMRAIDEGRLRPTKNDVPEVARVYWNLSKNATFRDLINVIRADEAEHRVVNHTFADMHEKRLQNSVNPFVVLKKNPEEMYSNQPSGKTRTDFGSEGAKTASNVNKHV

SMILES: COC(=O)c1c(C)cc(OCCCCCCCCCCCCCC[n+]2ccc(/C=C/c3cc4c5c(c3O)CCCN5CCC4)cc2)cc1O
- IC50 [1]: 42 nM
- EC50 [2]: 540 nM
- CC50 [3]: 23600 nM
- Ratio EC50 [4]: 0.81
- selectivity ratio [5]: 43.6
- EC50 [6]: 440 nM
- Ratio EC50 [7]: 1.1
- EC50 [8]: 590 nM

SMILES: Cc1cc(O)cc(OCCCCCCCCCCCCCC[n+]2ccc(/C=C/c3cc4c5c(c3O)CCCN5CCC4)cc2)c1.[Br-]
- IC50 [1]: 145 nM
- EC50 [2]: 500 nM
- Drug uptake [9]: Active
- CC50 [3]: 22200 nM
- Ratio EC50 [4]: 0.85
- selectivity ratio [5]: 44.1
- EC50 [6]: 430 nM
- Ratio EC50 [7]: 1.25
- EC50 [8]: 630 nM

SMILES: Cc1c(Cl)c(O)cc(O)c1C(=O)OCCCCCCCCCCCCCCBr
- IC50 [1]: 750 nM
- EC50 [2]: 6840 nM
- CC50 [3]: 55900 nM
- Ratio EC50 [4]: 1.91
- selectivity ratio [5]: 8.2
- EC50 [6]: 13100 nM
- Ratio EC50 [7]: 1.48
- EC50 [8]: 10100 nM

SMILES: Cc1cc[n+](CCCCCCCCCCCCCCOC(=O)c2c(O)cc(O)c(Cl)c2C)cc1
- IC50 [1]: 720 nM
- EC50 [2]: 240 nM
- CC50 [3]: 43700 nM
- Ratio EC50 [4]: 0.8
- selectivity ratio [5]: 182
- EC50 [6]: 190 nM
- Ratio EC50 [7]: 1.53
- EC50 [8]: 220 nM

SMILES: N=C(N)c1ccc(OCCCCCOc2ccc(C(=N)N)cc2)cc1 [PENTAMIDINE]
- EC50 [2]: 4.9 nM
- Ratio EC50 [4]: 6.9
- EC50 [6]: 34 nM
- Ratio EC50 [7]: 102
- EC50 [8]: 500 nM

SMILES: Cc1cc[n+](CCCCCCCCCCCCCCOC(=O)c2c(C)c(Cl)c(O)c(Cl)c2O)cc1
- IC50 [1]: 910 nM
- EC50 [2]: 2550 nM
- CC50 [3]: 4400 nM
- selectivity ratio [5]: 1.7
- Ratio EC50 [7]: 1.03
- EC50 [8]: 2640 nM

SMILES: Cc1cc[n+](CCCCCCCCCCCCCCOC(=O)c2c(C)cc(O)cc2O)cc1
- IC50 [1]: > 5000 nM
- EC50 [2]: 55 nM
- CC50 [3]: 760 nM
- selectivity ratio [5]: 13.8
- Ratio EC50 [7]: 1.04
- EC50 [8]: 60 nM

SMILES: Cc1cc(O)cc(O)c1C(=O)OCCCCCCCCCCCCCC[n+]1ccc(/C=C/c2cc3c4c(c2O)CCCN4CCC3)cc1.[Br-]
- IC50 [1]: 360 nM
- EC50 [2]: 1010 nM
- Drug uptake [9]: Active
- Drug uptake [10]: Active
- CC50 [3]: > 100000 nM
- Ratio EC50 [4]: 1.03
- selectivity ratio [5]: > 100
- EC50 [6]: 1050 nM
- Drug uptake [11]: Active
- Ratio EC50 [7]: 1.17
- EC50 [8]: 1190 nM
- Drug uptake [12]: 66%

SMILES: Cc1cc[n+](CCCCCCCCCCCCCCOc2cc(C)c(C(=O)O)c(O)c2)cc1
- IC50 [1]: 1800 nM
- CC50 [3]: > 20000 nM
- Ratio EC50 [4]: 0.84
- selectivity ratio [5]: > 10
- EC50 [6]: 16600 nM

SMILES: Oc1c(/C=C/c2cc[n+](CCCCCCCCCCCCCCBr)cc2)cc2c3c1CCCN3CCC2.[Br-]
- IC50 [1]: > 5000 nM
- EC50 [2]: 430 nM
- CC50 [3]: 26700 nM
- Ratio EC50 [4]: 0.79
- selectivity ratio [5]: 62.6
- EC50 [6]: 340 nM
- Ratio EC50 [7]: 1.16
- EC50 [8]: 490 nM
- Drug uptake [13]: Not Active
- Drug uptake [14]: Not Active

From ChEMBL document CHEMBL4837204, “Synthesis, biological, and photophysical studies of molecular rotor-based fluorescent inhibitors of the trypanosome alternative oxidase” (Eur J Med Chem, 2021)
